The text below walks through data of ChEMBL document CHEMBL1629578, “Structure-activity relationships of antimicrobial and lipoteichoic acid-sequestering properties in polyamine sulfonamides” (Antimicrob Agents Chemother, 2009).

Series [1] concerns HEK293. Put plainly: Sequestration activity Saccharomyces cerevisiae lipoteichoic acid assessed as inhibition of TLR2-mediated NF-kappaB translocation in HEK293 cells stably transfected TLR2/MD2/CD14/alkaline phosphatase by reporter gene assay. It counts as cell-based. Conditions: Staphylococcus aureus, in the assay text read “Staphylococcus aureus” for “Saccharomyces cerevisiae”. The procedure, abridged:
(§1)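 HEK-Blue-2 reporter cells (TLR2, MD2, CD14, NF-κB/AP-1-driven secreted alkaline phosphatase) were grown to confluence, then stimulated with LTA purified from S. aureus (n-butanol extraction, delipidated, enzymatically deproteinated) plus graded compound concentrations. sAP was read with a chromogen at 620 nm. Dilutions were run in quadruplicate and experiments repeated three times.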

Series [2] concerns HEK293. Put plainly: Neutralizing activity lipopolysaccharide assessed as inhibition of TLR4-mediated NF-kappaB translocation in HEK293 cells stably transfected TLR4/MD2/CD14/alkaline phosphatase by reporter gene assay. It counts as cell-based. The essentials: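 HEK-Blue-4 cells (TLR4, MD2, CD14, NF-κB/AP-1-inducible secreted alkaline phosphatase) were grown to confluence and stimulated with E. coli O111:B4 LPS plus graded compound concentrations. Alkaline phosphatase was read with a chromogen at 620 nm. Each dilution was run in quadruplicate and experiments repeated three times.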

For series [3], the system named is HEK293. Put plainly: Sequestering activity against lipoteichoic acid assessed as inhibition of TLR2-mediated NF-kappaB induction in HEK293 cells stably transfected TLR2/MD2/CD14/alkaline phosphatase by reporter gene assay. (In a reporter assay the amount or activity of a reporter protein is the signal.)
Another series has as its system Escherichia coli. Put plainly: Antimicrobial activity against Escherichia coli ATCC 9637 at 37 degC by broth microdilution method. It counts as functional, organism-based. The procedure, abridged: (§2)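 Broth microdilution in non-cation-supplemented Mueller-Hinton broth. Mid-log cultures were adjusted to OD600 0.5, diluted 10-fold and added to equal volumes of 2-fold serially diluted compound. Plates were incubated overnight at 37°C and read at 600 nm. MIC was the lowest concentration giving complete growth inhibition. Triplicate points from a representative experiment.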
Background: In broth dilution the organism is exposed to a series of concentrations in liquid medium.

Series [4] has as its system HEK293. Put plainly: Neutralizing activity against saccharomyces cerevisiae lipoteichoic acid assessed as inhibition of TLR2-mediated NF-kappaB induction in HEK293 cells stably transfected TLR2/MD2/CD14/alkaline phosphatase by reporter gene assay. Conditions: Staphylococcus aureus, in the assay text read “Staphylococcus aureus” for “Saccharomyces cerevisiae”. It counts as cell-based. The procedure, abridged: as §1

Series [5] in a line: Aqueous solubility of the compound. It counts as physicochemical. As to conditions: buffer.
A further series has as its system Staphylococcus aureus. Put plainly: Antimicrobial activity against Staphylococcus aureus ATCC 13709 at 37 degC by broth microdilution method. It counts as functional, organism-based. The procedure, abridged: as §2
The nature of series [6]: (§3) Sequestering activity against saccharomyces cerevisiae lipoteichoic acid assessed as inhibition of TLR2-mediated NF-kappaB induction in HEK293 cells stably transfected TLR2/MD2/CD14/alkaline phosphatase by reporter gene assay. It counts as cell-based. Conditions: Staphylococcus aureus, in the assay text read “Staphylococcus aureus” for “saccharomyces cerevisiae”. The procedure, abridged:
as §1

Series [7] has as its system HEK293. Described as §3. The class given is cell-based. Conditions: Staphylococcus aureus, in the assay text read “Staphylococcus aureus” for “Saccharomyces cerevisiae”. The essentials:
as §1

The source made the active and inactive calls. The calls are words filed in the database; no cut-off is given here.

`CCCCCCCCCCCCCCCCCCS(=O)(=O)NCCCNCCCCNCCCN`: the inhibition entry in the series on HEK293 [1], in the series with HEK293 [2] and in the series with HEK293 [3] was “Active” in each case.
Take `CCCCCCCCCCCCS(=O)(=O)NCCCNCCCNCCCCNCCCN`: the inhibition result in the series on HEK293 [1], in the series with HEK293 [2] and in the series with HEK293 [3] was “Active” each time. Moreover, the result in the series with Escherichia coli was Active.
For orientation: EC50 means the concentration at which the effect is half-maximal. Turning to `CCCCCCCCCCS(=O)(=O)NCCCNCCCNCCCCCCNCCCNCCCNS(=O)(=O)CCCCCCCCCC.Cl`, the inhibition result in the series with HEK293 [4] was “inactive”. For the same compound, the solubility result in series [5] was “Insoluble”. Besides, in the series on Staphylococcus aureus, the result was Active. Besides, in the series on Escherichia coli, the result was inactive. Moreover, the 50% effective concentration (EC50) in series [6] came out at 60 µM.
`CCCCCCCCCCCCCCCCS(=O)(=O)NCCCNCCCNCCCCNCCCN`: the inhibition entry in the series with HEK293 [1], in the series on HEK293 [2] and in the series with HEK293 [3] was “Active” in each case. Also, the outcome in the series on Escherichia coli was Active. Besides, in [6], the concentration for a half-maximal effect (EC50) was 1 µM.
As to `CCCCCCCCCCS(=O)(=O)NCCCNCCCCNCCCN`, the inhibition result with HEK293 [1], in the series on HEK293 [2] and in the series with HEK293 [3] was “Active” throughout.
Turning to `CCCCCCCCS(=O)(=O)NCCCNCCCNCCCCNCCCN`, the inhibition entry with HEK293 [1], with HEK293 [2] and in the series on HEK293 [3] was “Active” throughout.
As to `CCCCCCCCCCS(=O)(=O)NCCCNCCCNCCCCNCCCN`, the inhibition result in the series on HEK293 [1], in the series with HEK293 [2] and in the series with HEK293 [3] was “Active” each time.
`CCCCCCCCCCCCS(=O)(=O)NCCCNCCCCNCCCN`: the inhibition result in the series on HEK293 [1], in the series with HEK293 [2] and in the series with HEK293 [3] was “Active” each time.
Turning to `CCCCCCCCCCCCCCCCCCS(=O)(=O)NCCCNCCCNCCCCNCCCN`, the inhibition result in the series with HEK293 [1], with HEK293 [2] and in the series with HEK293 [3] was “Active” each time.
On to `CCCCCCCCCCCCCCCCS(=O)(=O)NCCCNCCCNCCCCCCNCCCNCCCNS(=O)(=O)CCCCCCCCCCCCCCCC.Cl`, for which the inhibition result with HEK293 [4] is “inactive”. The solubility entry in [5] is listed as “Insoluble”. For the same compound, the outcome in the series with Staphylococcus aureus was Active. Further, in [6], the EC50 was 60 µM.
On to `CCCCCCCCS(=O)(=O)NCCCNCCCNCCCCCCNCCCNCCCNS(=O)(=O)CCCCCCCC.Cl`, for which, in the series on HEK293 [4], the inhibition result was “inactive”. Further, the solubility entry in series [5] is “Insoluble”. Besides, the outcome with Staphylococcus aureus was Active. Also, in the series with Escherichia coli, the result was inactive. Further, the EC50 in series [6] was determined as 60 µM.
Turning to `CCCCCCCCCCCCS(=O)(=O)NCCCNCCCNCCCCCCNCCCNCCCNS(=O)(=O)CCCCCCCCCCCC.Cl`, the inhibition result in the series with HEK293 [4] is “inactive”. The solubility entry in series [5] is listed as “Insoluble”. For the same compound, the result in the series with Staphylococcus aureus was Active. The EC50 in [6] was determined as 60 µM.
Turning to `CCCCCCCCCCCCCCCCS(=O)(=O)NCCCNCCCCNCCCN`, the inhibition result in the series on HEK293 [1], with HEK293 [2] and with HEK293 [3] was “Active” each time. In addition, the concentration giving a half-maximal response (EC50) in series [6] was 1 µM.
As for POLYMYXIN B, the outcome in the series on HEK293 [7] was Active.
For `CCCCCCCCCCCCCCCCCCS(=O)(=O)NCCCNCCCNCCCCCCNCCCNCCCNS(=O)(=O)CCCCCCCCCCCCCCCCCC.Cl`, the inhibition entry in the series on HEK293 [4] is “inactive”. The solubility result in [5] is listed as “Insoluble”. Besides, the outcome with Staphylococcus aureus was Active. Also, the EC50 in [6] came to 60 µM.
With `CCCCCCCCS(=O)(=O)NCCCNCCCCNCCCN`, the inhibition entry in the series on HEK293 [1], in the series with HEK293 [2] and in the series on HEK293 [3] was “Active” each time.
